Measurements taken from ChEMBL document CHEMBL1122058, “Agents for the treatment of brain injury. 1. (Aryloxy)alkanoic acids” (J Med Chem, 1982).
Calls of active or inactive are those of the source. No cut-off for these calls is given here.

Columns and labels:
[1] = species on record: Felis catus; test: In vitro inhibition of HCO3- stimulated swelling in cat cerebrocortical tissue slice; type: functional; conditions: read-out: I 50
In short: (§1)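 Cat cerebral cortex slices (~150 mg, 0.5 mm) incubated aerobically 60 min at 37 °C in K+-rich (27 mM) Hepes-buffered saline-glucose with test compound as Na salt. HCO3- (NaHCO3 or TEAB) added from sidearm at 20 min to 10 mM final; HCO3- flasks gassed with 2.5% CO2/97.5% O2. Swelling by reweighing; Na+/K+ by flame photometry, Cl- by amperometric titration. Units: per g initial fresh weight; means ± SE, Student's t test.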

[2] = Dissociation constant (pKa) (determined in 30% EtOH); type: physicochemical
[3] = Distribution coefficient (D %) between octanol and buffer of pH 7.4; type: physicochemical; conditions: octanol/water
[4] = species on record: Rattus norvegicus; test: Relative salidiuretic efficacy was scored in Rat; Marginal; type: functional, organism-based; conditions: Urine
[5] = species on record: Canis familiaris; test: Relative salidiuretic efficacy was scored in dog; moderate; type: functional, organism-based; conditions: Canis lupus familiaris; Urine
[6] = species on record: Pan troglodytes; test: Relative salidiuretic efficacy was scored in chimpanzee; moderate; type: functional, organism-based; conditions: Urine
[7] = species on record: Rattus norvegicus; test: Relative salidiuretic efficacy was scored in Rat; moderate; type: functional, organism-based; conditions: Urine
[8] = species on record: Rattus norvegicus; test: Relative salidiuretic efficacy was scored in Rat; weak; type: functional, organism-based; conditions: Urine
[9] = species on record: Rattus norvegicus; test: Relative salidiuretic efficacy was scored in Rat; inactive; type: functional, organism-based; conditions: Urine
[10] = species on record: Canis familiaris; test: Relative salidiuretic efficacy was scored in dog; Marginal; type: functional, organism-based; conditions: Canis lupus familiaris; Urine
[11] = species on record: Felis catus; test: In vitro inhibition of HCO3- stimulated swelling in cat cerebrocortical tissue slice; At no concentration was swelling inhibited 100%; type: functional; conditions: read-out: I 50; in short: as §1
[12] = species on record: Pan troglodytes; test: Relative salidiuretic efficacy was scored in chimpanzee; very marked; type: functional, organism-based; conditions: Urine
[13] = species on record: Homo sapiens; test: Relative salidiuretic efficacy was scored in human; very marked; type: functional, organism-based; conditions: Urine
[14] = species on record: Canis familiaris; test: Relative salidiuretic efficacy was scored in dog; very marked; type: functional, organism-based; conditions: Canis lupus familiaris; Urine
[15] = species on record: Rattus norvegicus; test: Relative salidiuretic efficacy was scored in Rat; very marked; type: functional, organism-based; conditions: Urine
[16] = species on record: Pan troglodytes; test: Relative salidiuretic efficacy was scored in chimpanzee; weak; type: functional, organism-based; conditions: Urine
[17] = species on record: Canis familiaris; test: Relative salidiuretic efficacy was scored in dog; weak; type: functional, organism-based; conditions: Canis lupus familiaris; Urine
[18] = species on record: Canis familiaris; test: Relative salidiuretic efficacy was scored in dog; inactive; type: functional, organism-based; conditions: Canis lupus familiaris; Urine
[19] = species on record: Pan troglodytes; test: Relative salidiuretic efficacy was scored in chipanze; weak; type: functional, organism-based; conditions: Urine
[20] = species on record: Homo sapiens; test: Relative salidiuretic efficacy was scored in human; moderate; type: functional, organism-based; conditions: Urine
[21] = system: Felis catus; test: Mortality of animals recorded as the number of animals dead out of the total animals (39) taken for the study at dose 1 mg/kg; type: functional
In short: (§2)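 Adult conditioned cats (2.5–4 kg) under iv methohexital (13.25 mg/kg, plus 2.75 mg/kg if needed) received machine-induced acceleration/deceleration head injury. Forty min later they were paralysed with gallamine and ventilated with 6% O2/94% N2 for 60 min (arterial pO2 23 ± 1 torr). Drug was given iv 20 min post-injury, before hypoxemia. Mortality was scored as dead/total, chi-square tested.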

[22] = system: Felis catus; test: Mortality of animals recorded as the number of animals dead out of the total animals (22) taken for the study at dose 1 mg/kg; type: functional; in short: as §2
[23] = species on record: Canis familiaris; test: Relative salidiuretic efficacy was scored in dog; marked; type: functional, organism-based; conditions: Canis lupus familiaris; Urine

## CCC1(C2CCCC2)Cc2cc(OCCCC(=O)O)c(Cl)c(Cl)c2C1=O (racemic)
[1]
  IC50: > 10 nM
[2]
  pKa: 3.8
[3]
  Distribution: 98.7%
[4]
  Relative salidiuretic activity: Marginal

## CCC1(C2CCCC2)Cc2cc(OCC(=O)O)c(Cl)c(Cl)c2C1=O (racemic)
[5]
  Relative salidiuretic activity: moderate
[1]
  IC50: 1 nM
[2]
  pKa: 3.9
[6]
  Relative salidiuretic activity: moderate
[3]
  Distribution: 97%
[7]
  Relative salidiuretic activity: moderate

## CCCC[C@]1(C2CCCC2)Cc2cc(OCC(=O)O)c(Cl)c(Cl)c2C1=O
[1]
  IC50: 0.3 nM
[2]
  pKa: 3.9
[8]
  Relative salidiuretic activity: weak
[3]
  Distribution: 99%

## CCCCC1(C2CCCC2)Cc2cc(OCCCC(=O)O)c(Cl)c(Cl)c2C1=O (racemic)
[9]
  Relative salidiuretic activity: inactive
[1]
  IC50: 4 nM
[2]
  pKa: 4.4
[3]
  Distribution: 99.8%

## CCCC[C@]1(C2CCCC2)Cc2cc(OCCCC(=O)O)c(Cl)c(Cl)c2C1=O
[9]
  Relative salidiuretic activity: inactive
[1]
  IC50: 1000 nM
[2]
  pKa: 4.4
[3]
  Distribution: 99.9%

## CC1(C2CCCC2)Cc2cc(OC/C=C/CC(=O)O)c(Cl)c(Cl)c2C1=O (racemic)
[1]
  IC50: > 40000 nM
[2]
  pKa: 5.1
[3]
  Distribution: 98%

## C[C@@]1(C2CCCC2)Cc2cc(OCCCC(=O)O)c(Cl)c(Cl)c2C1=O
[10]
  Relative salidiuretic activity: inactive
[1]
  IC50: 250 nM
[2]
  pKa: 5.7
[3]
  Distribution: 99%
[4]
  Relative salidiuretic activity: inactive

## CC1(C2CCCC2)Cc2cc(OC3(C(=O)O)CCC3)c(Cl)c(Cl)c2C1=O (racemic)
[11]
  IC50: 1000 nM
[2]
  pKa: 3.8
[3]
  Distribution: 98.6%

## NS(=O)(=O)c1cc(C(=O)O)c(NCc2ccco2)cc1Cl [FUROSEMIDE]
[12]
  Relative salidiuretic activity: Active
[13]
  Relative salidiuretic activity: Active
[14]
  Relative salidiuretic activity: Active
[15]
  Relative salidiuretic activity: Active
[1]
  IC50: 10000 nM
[3]
  Distribution: 28%

## CC1(Cc2ccccc2)Cc2cc(OCCCC(=O)O)c(Cl)c(Cl)c2C1=O (racemic)
[1]
  IC50: > 100000 nM
[2]
  pKa: 6.3
[3]
  Distribution: 99.5%

## CC1(C2CCCC2)Cc2cc(OCc3ccc(C(=O)O)cc3)c(Cl)c(Cl)c2C1=O (racemic)
[1]
  IC50: > 10000 nM
[2]
  pKa: 6.2
[3]
  Distribution: 100%

## CCC(C)C(=O)c1ccc(OCC(=O)O)c(Cl)c1Cl (stereo unspecified)
[16]
  Relative salidiuretic activity: weak
[9]
  Relative salidiuretic activity: inactive
[17]
  Relative salidiuretic activity: weak
[1]
  IC50: 500 nM
[2]
  pKa: 3.5
[3]
  Distribution: 96%

## CCCCC1(C2CCCC2)Cc2cc(OCC(=O)O)c(Cl)c(Cl)c2C1=O (racemic)
[1]
  IC50: 3 nM
[2]
  pKa: 3.9
[8]
  Relative salidiuretic activity: weak
[3]
  Distribution: 99%

## CC1(Cc2ccccc2)Cc2cc(OCC(=O)O)c(Cl)c(Cl)c2C1=O (racemic)
[10]
  Relative salidiuretic activity: Marginal
[1]
  IC50: 1 nM
[2]
  pKa: 3.8
[6]
  Relative salidiuretic activity: Marginal
[3]
  Distribution: 91%
[4]
  Relative salidiuretic activity: Marginal

## CCCC[C@@]1(C2CCCC2)Cc2cc(OCCCC(=O)O)c(Cl)c(Cl)c2C1=O
[9]
  Relative salidiuretic activity: inactive
[2]
  pKa: 4.4
[3]
  Distribution: 99.9%

## CC1(c2ccccc2)Cc2cc(OCCCC(=O)O)c(Cl)c(Cl)c2C1=O (racemic)
[2]
  pKa: 6.4
[3]
  Distribution: 99%
[18]
  Relative salidiuretic activity: inactive

## O=C(O)COc1cc2c(c(Cl)c1Cl)C(=O)C(CC1CCCC1)C2 (racemic)
[10]
  Relative salidiuretic activity: Marginal
[1]
  IC50: 10 nM
[2]
  pKa: 3.8
[8]
  Relative salidiuretic activity: Marginal
[3]
  Distribution: 97%
[19]
  Relative salidiuretic activity: Marginal

## O=C(O)COc1cc2c(c(Cl)c1Cl)C(=O)C(C1CCCC1)C2 (racemic)
[16]
  Relative salidiuretic activity: moderate
[20]
  Relative salidiuretic activity: moderate
[5]
  Relative salidiuretic activity: moderate
[1]
  IC50: 10000 nM
[2]
  pKa: 3.9
[8]
  Relative salidiuretic activity: moderate
[3]
  Distribution: 83%

## CC(C)(Oc1cc2c(c(Cl)c1Cl)C(=O)C(C)(C1CCCC1)C2)C(=O)O (racemic)
[1]
  IC50: > 100000 nM
[2]
  pKa: 3.7
[3]
  Distribution: 98.6%

## C=C(CC)C(=O)c1ccc(OCC(=O)O)c(Cl)c1Cl [ETHACRYNIC ACID]
[12]
  Relative salidiuretic activity: Marginal
[13]
  Relative salidiuretic activity: Marginal
[21]
  Mortality: 14
[14]
  Relative salidiuretic activity: Marginal
[1]
  IC50: 1000 nM
[3]
  Distribution: 61%
[4]
  Relative salidiuretic activity: Marginal

## CC1(c2ccccc2)Cc2cc(OCC(=O)O)c(Cl)c(Cl)c2C1=O (racemic) [INDACRINONE]
[12]
  Relative salidiuretic activity: marked
[13]
  Relative salidiuretic activity: marked
[22]
  Mortality: 8
[23]
  Relative salidiuretic activity: marked
[15]
  Relative salidiuretic activity: marked
[1]
  IC50: 1000 nM
[2]
  pKa: 3.7
[3]
  Distribution: 84%

## CCCC1(C2CCCC2)Cc2cc(OCCCC(=O)O)c(Cl)c(Cl)c2C1=O (racemic)
[11]
  IC50: 8 nM
[2]
  pKa: 4.1
[3]
  Distribution: 99.6%
[4]
  Relative salidiuretic activity: Marginal

## CCCC[C@@]1(C2CCCC2)Cc2cc(OCC(=O)O)c(Cl)c(Cl)c2C1=O
[1]
  IC50: 50000 nM
[2]
  pKa: 3.9
[8]
  Relative salidiuretic activity: weak
[3]
  Distribution: 99%
